From PubChem BioAssay AID463184 (Molecular Libraries Program, Specialized Chemistry Center, …, 2010)
Activity calls are given as the source filed them.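 Rule for the calls: active = IC50 of 10 microM or lower; inactive = the rest.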

target: Transitional endoplasmic reticulum ATPase (Homo sapiens) (UniProt P55072); experiment: inhibition of purified VCP ATP hydrolysis – biochemical, dose response (AID 463184); conditions: purified p97 ATPase, Kinase-Glo luminescence
Procedure, shortened: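 System – human p97 ATPase · Reagent – ATP substrate, added from 500 µM stock · Times – Compound–enzyme 10 min at RT, ATP hydrolysis 30 min, 37 °C · Signal – Kinase-Glo Plus luminescence measuring leftover ATP · Measure – IC50 from hyperbolic fit of percent remaining enzyme activity · Benchmarks – DMSO wells and no-enzyme wells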

Sequence of Transitional endoplasmic reticulum ATPase (Homo sapiens) (P55072 whole entry, looked up): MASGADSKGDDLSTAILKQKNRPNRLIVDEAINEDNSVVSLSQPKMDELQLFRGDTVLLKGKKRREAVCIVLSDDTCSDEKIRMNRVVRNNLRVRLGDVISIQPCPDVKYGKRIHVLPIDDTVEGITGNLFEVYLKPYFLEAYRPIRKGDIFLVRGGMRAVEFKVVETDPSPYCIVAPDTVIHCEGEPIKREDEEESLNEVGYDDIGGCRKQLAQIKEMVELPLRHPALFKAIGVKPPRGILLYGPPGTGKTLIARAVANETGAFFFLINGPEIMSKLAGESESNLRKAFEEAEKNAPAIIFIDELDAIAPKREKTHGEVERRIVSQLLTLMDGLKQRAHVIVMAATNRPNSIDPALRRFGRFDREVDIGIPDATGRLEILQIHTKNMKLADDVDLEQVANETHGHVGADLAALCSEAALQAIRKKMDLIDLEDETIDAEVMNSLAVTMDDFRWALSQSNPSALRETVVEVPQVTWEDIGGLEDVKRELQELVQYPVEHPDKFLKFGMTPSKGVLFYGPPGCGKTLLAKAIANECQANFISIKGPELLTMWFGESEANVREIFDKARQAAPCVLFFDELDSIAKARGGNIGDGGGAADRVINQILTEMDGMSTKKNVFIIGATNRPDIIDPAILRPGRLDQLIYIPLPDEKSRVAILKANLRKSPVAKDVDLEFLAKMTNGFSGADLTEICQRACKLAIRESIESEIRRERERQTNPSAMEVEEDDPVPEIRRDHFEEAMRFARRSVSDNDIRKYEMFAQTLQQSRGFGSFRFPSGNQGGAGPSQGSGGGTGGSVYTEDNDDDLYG

First: c1ccc(CNc2nc(NCc3ccccc3)c3ccccc3n2)cc1
Second: Brc1cccc(CNc2nc(NCc3ccccc3)c3ccccc3n2)c1
The IC50 of the first is 2.3-fold lower: 1.6 µM for the first, 3.7 µM for the second. The first is the more potent here.

`Fc1ccc(CNc2nc(NCc3ccccc3)c3ccccc3n2)cc1` and `Cc1ccc(CNc2nc(NCc3ccccc3)c3ccccc3n2)cc1` are within 1.5-fold of each other in IC50: 2.6 µM for the first, 3 µM for the second.

`COc1ccc(CNc2nc(NCc3ccccc3)c3ccccc3n2)cc1` and `Brc1ccc(CNc2nc(NCc3ccccc3)c3ccccc3n2)cc1` are within 1.5-fold of each other in IC50: 3 µM for the first, 4.3 µM for the second.

First: N#C/C(=C(\O)COC(=O)CCC(=O)c1ccc2c(c1)OCCO2)c1nc2ccccc2[nH]1
Second: Fc1cccc(CNc2nc(NCc3ccccc3)c3ccccc3n2)c1
The IC50 of the first is 3.2-fold higher: 10 µM for the first, 3.1 µM for the second. The second is the more potent here.

`Cc1cccc(CNc2nc(NCc3ccccc3)c3ccccc3n2)c1` and `Clc1cccc(CNc2nc(NCc3ccccc3)c3ccccc3n2)c1` are within 1.5-fold of each other in IC50: 2.3 µM for the first, 2.7 µM for the second.

Going from `FC(F)(F)c1cc(CNc2nc(NCc3ccccc3)c3ccccc3n2)ccc1Cl` to `Clc1ccc(CNc2nc(NCc3ccccc3)c3ccccc3n2)cc1Cl`, the IC50 falls from 4.7 µM to 3 µM (1.6-fold).

`Cc1ccccc1CNc1nc(NCc2ccccc2)c2ccccc2n1` and `Fc1ccccc1CNc1nc(NCc2ccccc2)c2ccccc2n1` are within 1.5-fold of each other in IC50: 2.7 µM for the first, 2.9 µM for the second.

`Clc1ccc(CNc2nc(NCc3ccccc3)c3ccccc3n2)cc1` and `FC(F)(F)c1ccc(CNc2nc(NCc3ccccc3)c3ccccc3n2)cc1` are within 1.5-fold of each other in IC50: 3.1 µM for the first, 2.6 µM for the second.

`COc1cccc(CNc2nc(NCc3ccccc3)c3ccccc3n2)c1` and `COc1ccccc1CNc1nc(NCc2ccccc2)c2ccccc2n1` are within 1.5-fold of each other in IC50: 4.5 µM for the first, 3.6 µM for the second.

First: Clc1ccccc1CNc1nc(NCc2ccccc2)c2ccccc2n1
Second: Brc1ccccc1CNc1nc(NCc2ccccc2)c2ccccc2n1
The IC50 of the first is 2.6-fold higher: 5.3 µM for the first, 2 µM for the second.

For `Nc1nc(CCl)nc(N(c2ccccc2)c2ccccc2)n1`, the IC50 was “inactive”.
`Nc1nc(CCl)nc(Nc2ccc(Cl)c(Cl)c2)n1` was tested, and the IC50 was “inactive”.
With `Nc1nc(CCl)nc(Nc2ccc(Oc3ccccc3)cc2)n1` the IC50 was “inactive”.
For `Cc1c(Cl)cccc1Nc1nc(N)nc(CCl)n1`, the IC50 was “inactive”.
With `N#C/C(=C(\O)COC(=O)C1COc2ccccc2O1)c1nc2ccccc2[nH]1` (stereo not drawn) the IC50 was “inactive”.
In the case of `CCc1nc2ccccc2n1CC(=O)OC/C(O)=C(/C#N)c1nc2ccccc2[nH]1`, the IC50 is reported as “inactive”.
With `N#C/C(=C(\O)COC(=O)CNc1ccc(C(F)(F)F)cc1[N+](=O)[O-])c1nc2ccccc2[nH]1` the IC50 was “inactive”.
With `CC(C)c1ccc(Nc2nc(N)nc(CCl)n2)cc1` the IC50 was “inactive”.
